{"data": "Results pooled from the literature", "note": "pIC50: −log10 of the molar value."}
{"Compound": "N#Cc1ccc(NC(=S)NN)cc1", "cell line": "CRFK", "assay": "cell growth or viability, MTS", "endpoint": "CC50", "value": "84.6 µg/mL"}
{"Compound": "CC(C)(C)NC(=O)N[C@H](C(=O)N1C[C@H]2[C@@H]([C@H]1C(=O)NC(CC1CCC1)C(=O)C(N)=O)C2(C)C)C(C)(C)C (stereo partly drawn)", "cell line": "MDCK", "assay": "cell growth or viability, neutral red", "setting": "48 h", "endpoint": "CC50", "value": "> 100 µM"}
{"Compound": "Nc1nc(O)c2ncn(COC(CO)CO)c2n1", "cell line": "CRFK", "assay": "cell growth or viability, MTS", "endpoint": "CC50", "value": "> 100 µM"}
{"Compound": "CC(N)C12CC3CC(CC(C3)C1)C2 (stereo not drawn)", "cell line": "MDCK", "assay": "cell growth or viability, MTT", "setting": "72 h", "endpoint": "CC50", "value": "62 µM"}
{"Compound": "CC[C@@]1(O)C(=O)OCc2c1cc1n(c2=O)Cc2cc3ccccc3nc2-1", "cell line": "MDCK", "system": "Caco-2", "setting": "0.5 µM, 105 min, pH 7.4", "endpoint": "Papp A→B", "value": "27 ×10⁻⁶ cm/s"}
{"Compound": "CC(C)[C@H](N)C(=O)N1CCC[C@H]1B(O)O", "cell line": "K562", "assay": "cell growth or viability, ATP luminescence", "setting": "60 µM, 5 days", "endpoint": "viability", "value": "98%"}
{"Compound": "CCC(CC)O[C@@H]1C=C(C(=O)O)C[C@H](N)[C@H]1NC(C)=O", "cell line": "MDCK", "assay": "cell growth or viability, MTT", "setting": "72 h", "endpoint": "CC50", "value": "> 200 µM"}
{"Compound": "COc1ccc(C=NNC(=S)Nc2ccc(C#N)cc2)cc1", "cell line": "CRFK", "assay": "cell growth or viability, MTS", "endpoint": "CC50", "value": "> 100 µg/mL"}
{"Compound": "O=C(CCCN1CCC(O)(c2ccc(Cl)cc2)CC1)c1ccc(Br)cc1", "cell line": "K562", "assay": "cell growth or viability", "endpoint": "pIC50", "value": 4.39}
